The source made the active and inactive calls.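 Rule for the calls: active = inhibition above 10%; inactive = the rest.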

Hexokinase-4 (Homo sapiens), sequence (P35557 whole entry, looked up): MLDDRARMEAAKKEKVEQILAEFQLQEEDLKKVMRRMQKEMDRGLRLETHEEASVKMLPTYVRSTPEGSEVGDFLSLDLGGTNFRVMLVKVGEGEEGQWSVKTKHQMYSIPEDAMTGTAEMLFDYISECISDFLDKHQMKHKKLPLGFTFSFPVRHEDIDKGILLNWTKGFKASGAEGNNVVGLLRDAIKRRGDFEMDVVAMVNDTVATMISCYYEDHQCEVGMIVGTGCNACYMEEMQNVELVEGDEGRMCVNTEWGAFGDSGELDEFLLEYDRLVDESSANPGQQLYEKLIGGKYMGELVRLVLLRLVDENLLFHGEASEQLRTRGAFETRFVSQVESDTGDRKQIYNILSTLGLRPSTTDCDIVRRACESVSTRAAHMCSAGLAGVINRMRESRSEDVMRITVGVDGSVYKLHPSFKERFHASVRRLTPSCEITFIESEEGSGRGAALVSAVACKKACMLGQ

The target of the assay is Hexokinase-4 (Homo sapiens) (UniProt P35557). In words: hGlck enzyme activity off-target inhibitors – biochemical, recombinant hGlck, counter-screen for TbHK1 inhibitor project (AID 492951). The settings on record: G6PDH-coupled NADH absorbance 340 nm, at 10 µM; hits give high values. In outline:
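Test system: recombinant human glucokinase, G6PDH-coupled; Medium: pH 7.9 TEA buffer, MgCl2, NAD+; Also added: 20 mM glucose as reaction starter, plus 1 mM ATP; Compound dosing: single final test compound dose of 10 µM; Schedule: 10 min preincubation at room temperature; Measured by: NADH formation by absorbance at 340 nm; Repeats: triplicate.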
On the technique in general: The purpose of a counterscreen is to sort out artefacts and off-target activity.
For the compound `COc1ccc(CC(=O)Nc2cc(Cl)ccc2C(=O)O)cc1`, the result was inactive.
As for `COc1ccccc1C(=O)Nc1cc(Cl)ccc1C(=O)O`, the result was inactive.
Still for that read-out and setting: the value for `COc1cccc(C(=O)Nc2cc(Cl)ccc2C(=O)O)c1` was “inactive”.
By inhibition is commonly meant the share of the control response that was lost under treatment. With `O=C1c2cccc(Br)c2SCN1c1ccccc1`, the inhibition is 5.5% (inactive).
For the compound `COc1ccc(-n2sc3ccccc3c2=O)cc1`, the result was inactive.
`COc1ccc2c(=O)n(-c3ccccc3)sc2c1`: the outcome was inactive.
The same measure, in the same setting: under `CCCCCCC(=O)Nc1cc(Cl)ccc1C(=O)O` stands “inactive”.
For the compound `O=c1s[nH]c2ccccc12`, the inhibition is 48.8% (active).
Same read-out and setting: the value for `O=c1c2cc(F)ccc2sn1-c1ccc(Cl)cc1` was 40% (active).
With `COc1ccc(C(=O)Nc2cccc(Cl)c2)cc1`, the result was inactive.
With `O=c1c2cc(Br)ccc2sn1-c1ccccc1`, the inhibition is 38.4% (active).
Turning to `COC(=O)c1ccc(Cl)cc1NC(=O)c1ccccc1OC`, the result was inactive.
The same measure, in the same setting: under `COc1ccc(C(=O)Nc2cc(Br)ccc2C(=O)O)cc1` stands “inactive”.
For `O=C(Cn1sc2ccccc2c1=O)Nc1ccccc1I`, the inhibition is 14.5% (active).
Take `O=C(O)c1ccccc1NC(=O)c1ccccc1C(=O)O`: the outcome was inactive.
Consider `COc1cccc(CC(=O)Nc2cc(Cl)ccc2C(=O)O)c1`, for which the outcome was inactive.
Turning to `CCCCCCCC(=O)Nc1cc(Cl)ccc1C(=O)O`, the result was inactive.
The same measure, in the same setting: under `COc1ccc(C(=O)Nc2ccccc2-c2nn[nH]n2)cc1` stands “inactive”; under `O=C(Cn1sc2ccccc2c1=O)N1CCOCC1`, “inactive”.
With `COc1ccc(C(=O)NC(CC(=O)O)c2ccc(Cl)cc2)cc1` (stereo not drawn), the result was inactive.
Regarding `N#Cc1ccccc1NC(=O)Cn1sc2ccccc2c1=O`, the inhibition is 10.9% (active).
In the case of `O=C(Cn1sc2ccccc2c1=O)Nc1ccccc1Br`, the inhibition is 9% (inactive).
The same measure, in the same setting: the value for `CN(C)S(=O)(=O)c1cccc(-n2sc3ccccc3c2=O)c1` was 22.1% (active).
For the compound `COc1ccc(C(=O)Nc2cc(Cl)ccc2C#N)cc1`, the result was inactive.
On the same count and under the same terms, under `COc1ccc(N2C(=O)c3ccc(Cl)cc3C2=O)cc1` stands “inactive”.
The same measure, in the same setting: under `Cc1ccccc1N1Cc2ccccc2C1=O` stands “inactive”.
In the case of `COc1ccc(C(=O)Nc2c(C(=O)O)ccc(Cl)c2Cl)cc1`, the inhibition was 10.6% (inactive).
Turning to `CC(C)(C)c1ccc(C(=O)Nc2cc(Cl)ccc2C(=O)O)cc1`, the result was inactive.
On to `O=C(Cn1sc2ccccc2c1=O)Nc1ccccc1C(F)(F)F`, for which the inhibition is 11.1% (active).
As to `O=C1c2cc(Br)ccc2S(=O)N1c1ccccc1` (stereo not drawn), the outcome was inactive.
Turning to `COc1ccc(C(=O)Nc2cc(Cl)c(Br)cc2C(=O)O)cc1`, the inhibition was 22.3% (active).
Consider `N#Cc1ccc(Oc2ccc3c(c2)B(O)OC3)cc1`, for which the outcome was inactive.
Same read-out and setting: under `COc1ccc(C(=O)Nc2cc(C)ccc2C(=O)O)cc1` stands “inactive”.
With `COc1ccc(NC(=O)c2ccccc2C(=O)O)cc1`, the inhibition was 0.9% (inactive).
For the compound `CC(C)(C)c1ccc(C(=O)Nc2cc(Cl)c(Br)cc2C(=O)O)cc1`, the inhibition is 11.9% (active).
Same read-out and setting: under `CC(C)Cc1ccc(C(=O)Nc2cc(Cl)ccc2C(=O)O)cc1` stands 19.5% (active).
As for `O=c1c(Br)csn1-c1ccc(Br)cc1`, the inhibition is 32.2% (active).
Still for that read-out and setting: under `COc1cccc(NC(=O)Cn2sc3ccccc3c2=O)c1` stands 2.9% (inactive).

Values taken from PubChem BioAssay AID492951 (Molecular Libraries Program, Specialized Chemistry Center, …, 2010).
